A short description of series [1]: Metabolic stability in serum (unknown origin). It is filed as ADME.
Series [2] in a line: Oral absorption in beagle dog at 5 mg/kg, po by LC/MS/MS analysis. The arrangement: dose 5 mg/kg, route oral. The note with it: in vivo. The format is ADME, organism-based, Canis lupus familiaris. In short, it runs like this:
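Naive male beagle dogs were dosed once, orally at 5 mg/kg in EtOH/PEG 400/50 mM citrate buffer pH 4 (5/40/55), or intravenously at 0.5 mg/kg for reference. Plasma was sampled over 24 h and processed by acetonitrile precipitation. Bioavailability %F = AUC_po × Dose_iv / (AUC_iv × Dose_po).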

The nature of series [3]: AUC (0 to infinity) in jagular vein cannulated beagle dog at 0.5 mg/kg, iv by LC/MS/MS analysis. The format is ADME, organism-based, Canis lupus familiaris. The arrangement: time infinity, dose 0.5 mg/kg, route intravenous. The note with it: plasma. The method, boiled down:
(§1)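 Naive male beagle dogs got a single intravenous infusion of 0.5 mg/kg in EtOH/PEG 400/water 5/20/75, adjusted to pH 4 with HCl. EDTA-K3 blood was collected over 24 h and plasma isolated. Plasma was precipitated with acetonitrile to a final 60%, filtered, dried, reconstituted in 20% acetonitrile and analysed.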

Series [4] can be described thus: AUC (0 to infinity) in portal vein cannulated beagle dog at 0.5 mg/kg, iv by LC/MS/MS analysis. The format is ADME, organism-based, Canis lupus familiaris. The note with it: plasma. On the set-up: time infinity, dose 0.5 mg/kg, route intravenous. In short, it runs like this:
as §1

A short description of series [5]: Oral bioavailability in golden syrian hamster at 5 mg/kg. It is filed as ADME, organism-based, Mesocricetus auratus. The settings on record: in vivo.
The subject of series [6] is Syrian golden hamster. Briefly: Cmax in golden syrian hamster assessed as liver triphosphate level at 5 mg/kg, po by LC/MS/MS analysis. The arrangement: dose 5 mg/kg, route oral. It is filed as ADME, organism-based, Mesocricetus auratus. The note with it: in vivo. The method, boiled down:
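Groups of 12 Golden Syrian hamsters were dosed orally at 5 mg-equiv/kg. Vehicle was EtOH/PEG400/water buffered with 50 mM pH 4 citrate at 2.5 mg-equiv/mL. Liver was homogenized in four volumes of ice-cold 0.1% KOH/67 mM EDTA in 70% MeOH containing 0.25 μM Cl-ATP, then centrifuged, dried and reconstituted in 1 mM ammonium phosphate pH 7.0. Triphosphate was measured by LC/MS/MS, with endogenous ATP checked for sample stability.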

Series [7] has as its system Syrian golden hamster. Briefly: Cmax in golden syrian hamster assessed as liver triphosphate level at 1 mg/kg, iv by LC/MS/MS analysis. The arrangement: dose 1 mg/kg, route intravenous. The settings on record: in vivo. The format is ADME, organism-based, Mesocricetus auratus. In short, it runs like this: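 Golden Syrian hamsters in groups of 12, dosed iv at 1 mg-equiv/kg in EtOH/PEG400/water adjusted to pH 4 with HCl (0.5 mg-equiv/mL). Liver homogenised in ice-cold 70% MeOH with 0.1% KOH, 67 mM EDTA and 0.25 μM Cl-ATP internal standard, then centrifuged, dried and reconstituted. Triphosphate measured by LC/MS/MS; endogenous ATP checked for sample stability.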

A short description of series [8]: Metabolic stability in human liver S9 fraction assessed as extraction at 2 uM after 90 mins by LC/MS/MS analysis. It is filed as ADME, subcellular. The settings on record: read-out: Stability. In short, it runs like this:
(§2)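 Compound at 2 μM was incubated with human intestinal or hepatic S9 fraction plus NADPH and UDPGA for 90 min at 37 °C. Time-point samples were quenched in aqueous acetonitrile/methanol with internal standard and analysed by LC/MS/MS. Half-life came from an exponential first-order fit, and hepatic extraction was predicted from half-life using the well-stirred model.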

A short description of series [9]: Half life in human intestinal S9 fraction at 2 uM by LC/MS/MS analysis. It is filed as ADME, Intestine. The method, boiled down: as §2
The nature of series [10]: Permeability across basolateral to apical side in human Caco2 cells at 10 uM after 1 to 2 hrs by LC/MS/MS analysis. It is filed as ADME, cell-based. The note with it: Caco-2, read-out: permeability. The method, boiled down:
(§3)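 Caco-2 monolayers were grown at least 21 days, and membrane integrity was checked by TEER after buffer equilibration. Test compound was dosed at 10 μM on the apical or basolateral side, in duplicate wells. Receiver samples at 1 and 2 h were precipitated with acetonitrile plus internal standard and run by LC/MS/MS.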

Series [11] is described as follows: Permeability across apical to basolateral side in human Caco2 cells at 10 uM after 1 to 2 hrs by LC/MS/MS analysis. It is filed as ADME, cell-based. The settings on record: Caco-2, read-out: permeability. In short, it runs like this:
as §3

A short description of series [12]: Aqueous solubility of the compound in phosphate buffer at pH 7 by reverse-phase UPLC-UV method. The format is physicochemical. In short, it runs like this: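 Excess solid was suspended in pH 7 phosphate buffer at ambient temperature, sonicated, then stirred for at least 2 h. After centrifugation, the supernatant was quantified by reverse-phase UPLC-UV.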
The nature of series [13]: Lipophilicity, log D of the compound by HPLC/UV method. It is filed as physicochemical. The method, boiled down:
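A 10 mM DMSO stock was diluted 1:100 into 1:1 acetonitrile/water, shaken 30 min, and analysed by HPLC/UV on a C18 column with 20 mM ammonium acetate/acetonitrile mobile phase.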

The test system of the next series is Huh-7. Nature of the series: Prodrug coversion in human HuH7 cells assessed as triphosphate formation at 10 uM after 24 hrs by liquid chromatography coupled with mass spectrometry. It is filed as ADME, cell-based. The settings on record: huh-7, 24 h. In short, it runs like this: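 Huh-7 cells carrying the GT1b replicon, grown to confluency in 12-well plates (0.88 × 10⁶ cells/well). Exposed 24 h to 10 μM compound, then washed with ice-cold saline and extracted overnight in frozen 70% methanol. Dried extract resuspended in 1 mM ammonium phosphate pH 8.5. Triphosphate quantified by LC/triple-quadrupole MS.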

Series [14] in a line: Cytotoxicity against human HuH7 cells after 3 days by fluorescence assay. The note with it: Huh-7 cells. The format is cell-based. In short, it runs like this:
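Huh-7 HCV replicon cells were seeded at 2000 cells/well in medium without Geneticin. Compounds were added as ten-point 1:3 DMSO dilutions in quadruplicate (final DMSO 0.44%), with […] as the 100% cytotoxicity control. After 3 days at 37 °C, cells were washed and given 400 nM calcein AM for 30 min at RT, and fluorescence read at ex 490/em 520 nm. Signal was normalized to DMSO and puromycin wells, and CC50 taken from a four-parameter Hill fit.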

The test system of series [15] is Hepatitis C virus. Nature of the series: Antiviral activity against HCV genotype 1b infected in human HuH7 cells assessed as inhibition of viral replication after 3 days by luminescence assay. The note with it: Huh-7, 72 h. It is filed as functional, organism-based, Hepacivirus hominis. In short, it runs like this:
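Multiplex replicon assay carrying a renilla luciferase reporter, with stable GT1b, 1a and 2a replicons and chimeric 2b, 3a, 4a, 5a and 6a replicons. 2000 replicon cells/well in medium without Geneticin. Ten-step 1:3 serial dilutions, four replicates, 0.44% DMSO final. Incubated 3 days at 37 °C, 5% CO₂. Luminescence normalised to DMSO wells and to protease-inhibitor (ITMN-191) wells. EC50 from a four-parameter Hill fit.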

The test system of series [16] is Hepatitis C virus. Briefly: Selectivity ratio of EC50 for HCV harboring NS5B RNA dependent RNA polymerase S282T mutant to EC50 for wild-type HCV. It is filed as functional, Hepacivirus hominis.
A further series has as its system Hepatocyte. Briefly: Prodrug coversion in human hepatocytes assessed as triphosphate formation assesed per million cells at 10 uM incubated for 1 hr followed by compound washout by liquid chromatography coupled with mass spectrometry. It is filed as ADME, cell-based. On the set-up: dose 10 uM. The method, boiled down: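 Confluent primary human hepatocytes (0.88 × 10⁶ cells/well, Williams E medium) were exposed to 10 μM compound for 1 h, then to drug-free medium for 23 h. Cells were collected during and after exposure and extracted. Triphosphate was quantified by LC/MS/MS and expressed per million cells.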

In brackets after ≈: the same amount, converted by molar mass.

Turning to `CC(C)OC(=O)[C@H](C)NP(=O)(OC[C@H]1O[C@@](C#N)(c2ccc3c(N)ncnn23)[C@](C)(O)[C@@H]1O)Oc1ccccc1` (stereo partly drawn), in series [1], the Stability result is given as “Stable”. Further, the Fa in series [2] stood at 10%. Also, the AUC(0-inf) stood at 0.16 µM·h in [3] and 0.99 µM·h in [4]. For the same compound, the bioavailability in series [5] worked out at 1.9%. The Cmax is 530 nM in the series on Syrian golden hamster [6] and 5650 nM in the series with Syrian golden hamster [7]. For the same compound, the hepatic extraction ratio at 1.5 h, 2 µM in series [8] was determined as 0.9. Further, the half-life at 2 µM in series [9] was greater than 10.2 h. Also, the Papp B→A at 10 µM in series [10] was 8.92 ×10⁻⁶ cm/s. Besides, in [11], the Papp A→B at 10 µM is 0.16 ×10⁻⁶ cm/s. This compound also returned a solubility in series [12] of 306 µg/mL (≈ 533 µM). For the same compound, the logD in series [13] worked out at 1.8. For the same compound, in the series on Huh-7, the Drug metabolism stood at 20 µM. In series [14], this compound came in with a CC50 at 72 h greater than 89 µM. For the same compound, the EC50 with Hepatitis C virus [15] is 1.05 µM.
For `C[C@@]1(O)[C@H](O)[C@@H](CO)O[C@H]1n1ccc2c(N)ncnc21` [BETA-2'-C-METHYL-7-DEAZA-ADENOSINE], in the series with Hepatitis C virus [16], the “Ratio EC50” value was greater than 95.
On to `CC[C@H](C)OC(=O)[C@H](C)NP(=O)(OC[C@H]1O[C@@](C#N)(c2ccc3c(N)ncnn23)[C@](C)(O)[C@@H]1O)Oc1ccccc1` (stereo partly drawn), for which, in series [1], the Stability entry is on record as “Stable”. The compound further gave a Fa in series [2] of 16%. For the same compound, the AUC(0-inf) turned out to be 0.12 µM·h in series [3] and 0.8 µM·h in series [4]. In addition, the Cmax with Syrian golden hamster [6] worked out at 1270 nM. Also, in the series with Hepatocyte, the Drug metabolism entry was “Active”. Moreover, in [8], the hepatic extraction ratio at 1.5 h, 2 µM is 0.93. Besides, the half-life at 2 µM in [9] was 9.87 h. In addition, in [10], the Papp B→A at 10 µM stood at 17.9 ×10⁻⁶ cm/s. In addition, the Papp A→B at 10 µM in series [11] is 1.47 ×10⁻⁶ cm/s. Besides, the concentration in solution in series [12] (solubility) was 200 µg/mL (≈ 340 µM). The compound further returned a logD in [13] of 2.1. Also, the CC50 at 72 h in [14] was greater than 89 µM. For the same compound, in the series with Hepatitis C virus [15], the EC50 was 0.23 µM.
As for `C[C@H](NP(=O)(OC[C@H]1O[C@@](C#N)(c2ccc3c(N)ncnn23)[C@](C)(O)[C@@H]1O)Oc1ccccc1)C(=O)OC1CCCC1` (stereo partly drawn), in series [5], the bioavailability turned out to be 6%. Further, the Cmax with Syrian golden hamster [6] was found to be 840 nM; with Syrian golden hamster [7], 2800 nM. Further, the Drug metabolism result with Hepatocyte is “Active”. The hepatic extraction ratio at 1.5 h, 2 µM in series [8] was determined as 0.95. In series [9], this compound showed a half-life at 2 µM of 0.5 h. For the same compound, the Papp B→A at 10 µM in series [10] was 5.86 ×10⁻⁶ cm/s. For the same compound, the Papp A→B at 10 µM in series [11] was found to be 0.37 ×10⁻⁶ cm/s. The same compound gave a solubility in series [12] of 10 µg/mL (≈ 16.7 µM). In addition, in series [13], the logD was 2.2. In [14], this compound came in with a CC50 at 72 h greater than 89 µM. For the same compound, in the series on Hepatitis C virus [15], the EC50 was 0.45 µM.

For the origin of these results see ChEMBL document CHEMBL3120104, “Discovery of the first C-nucleoside HCV polymerase inhibitor (GS-6620) with demonstrated antiviral response in HCV infected patients” (J Med Chem, 2014).
